Reference: ChEMBL document CHEMBL3120089, “Indoloditerpenes from a marine-derived fungal strain of Dichotomomyces cejpii with antagonistic activity at GPR18 and cannabinoid receptors” (J Nat Prod, 2014)
pIC50, pKi: −log10 of the molar value. Calls of active or inactive are those of the source. The rule behind the calls is not given here.

How the values were obtained:
[1] = target: T1, G-protein coupled receptor 55 (Homo sapiens, UniProt Q9Y2T6); assay: Antagonist activity at human GPR55 expressed in CHO cells assessed as inhibition of LPI-mediated beta-arrestin recruitment after 90 mins by beta-galactosidase reporter gene assay; type: cell-based
Summary of the method: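 CHO cells stably expressing GPR55; PathHunter β-galactosidase complementation. 20,000 cells/well seeded in Opti-MEM with 2% FCS and selection antibiotics, 24 h at 37 °C. Compounds added in PBS with 10% DMSO and 0.1% BSA, 90 min at 37 °C, against a constant 1 μM LPI. Galacton-Star/Emerald-II lysis reagent for 60 min at rt, then luminescence read. IC50 from three independent experiments in duplicate.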

[2] = target: T1, G-protein coupled receptor 55; assay: Antagonist activity at human GPR55 expressed in CHO cells assessed as inhibition of LPI-mediated beta-arrestin recruitment at 10 uM after 90 mins by beta-galactosidase reporter gene assay relative to control; type: cell-based
Summary of the method: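 PathHunter β-galactosidase β-arrestin assay in CHO cells stably expressing GPR55. Cells incubated 24 h at 37 °C before use. Screening at 10 μM compound against 1 μM LPI, 90 min at 37 °C. Chemiluminescent Galacton-Star detection for 60 min at rt. Result given as % inhibition; three independent experiments in duplicate.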

[3] = target: T2, N-arachidonyl glycine receptor (Homo sapiens, UniProt Q14330); assay: Inverse agonist activity at human GPR18 expressed in CHO cells assessed as inhibition of 7.5 uM THC-mediated beta-arrestin recruitment after 90 mins by beta-galactosidase reporter gene assay; type: cell-based
T2 sequence (Q14330 whole entry): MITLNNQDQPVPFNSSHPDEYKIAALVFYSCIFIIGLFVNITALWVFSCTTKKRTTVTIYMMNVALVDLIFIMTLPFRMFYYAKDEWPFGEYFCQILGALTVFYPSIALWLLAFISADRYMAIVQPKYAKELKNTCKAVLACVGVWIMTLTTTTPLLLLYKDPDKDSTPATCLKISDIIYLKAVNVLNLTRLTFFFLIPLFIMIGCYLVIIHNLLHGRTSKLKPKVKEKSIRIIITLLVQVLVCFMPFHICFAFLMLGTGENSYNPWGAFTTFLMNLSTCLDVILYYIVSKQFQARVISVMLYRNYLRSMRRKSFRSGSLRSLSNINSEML

[4] = target: T3, Cannabinoid receptor 2 (Homo sapiens, UniProt P34972); assay: Displacement of [3H]-CP55940 from human CB2 receptor expressed in CHO cells; type: cell-based
Summary of the method: (§1)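 Competition binding against agonist radioligand [3H]CP55,940 at CB1 or CB2 receptors. Compound stocks in DMSO, final DMSO 2.5%. Ki from concentration–inhibition curves; three independent experiments in duplicate.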

[5] = target: Cannabinoid receptor 1 (Homo sapiens, UniProt P21554); assay: Displacement of [3H]-CP55940 from human CB1 receptor expressed in CHO cells; type: cell-based; conditions: for inhibition: concentration not given here; summary of the method: as §1
[6] = target: T2, N-arachidonyl glycine receptor; assay: Antagonist activity at human GPR18 expressed in CHO cells assessed as inhibition of […] uM THC-mediated beta-arrestin recruitment after 90 mins by beta-galactosidase reporter gene assay; type: cell-based
[7] = Solubility of the compound in water; type: physicochemical; conditions: buffer
[8] = test system: L6; assay: Cytotoxicity against rat L6 cells assessed as growth inhibition after 70 hrs by Alamar Blue assay; type: cell-based; conditions: L6, 70 h
[9] = target: T3, Cannabinoid receptor 2; assay: Antagonist activity at human CB2 receptor expressed in CHO cells assessed as inhibition of forskolin-induced cAMP accumulation incubated for 5 mins followed by forskolin challenge measured after 15 mins by liquid scintillation counting analysis in presence of [3H]cAMP; type: functional, cell-based
Summary of the method: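 CHO cells stably expressing human CB2; adenylate cyclase inhibition measured as intracellular cAMP, quantified by a cAMP competition binding assay; three independent experiments in duplicate.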

T1 sequence (Q9Y2T6 whole entry): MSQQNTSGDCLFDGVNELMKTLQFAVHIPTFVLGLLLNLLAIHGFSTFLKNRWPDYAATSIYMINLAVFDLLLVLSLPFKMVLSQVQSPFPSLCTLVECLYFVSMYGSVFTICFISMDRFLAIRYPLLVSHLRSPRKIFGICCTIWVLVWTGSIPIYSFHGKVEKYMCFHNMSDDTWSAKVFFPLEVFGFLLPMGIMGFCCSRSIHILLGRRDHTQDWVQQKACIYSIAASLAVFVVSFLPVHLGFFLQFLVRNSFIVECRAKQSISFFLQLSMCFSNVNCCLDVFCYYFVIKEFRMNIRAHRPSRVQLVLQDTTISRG
T3 sequence (P34972 whole entry): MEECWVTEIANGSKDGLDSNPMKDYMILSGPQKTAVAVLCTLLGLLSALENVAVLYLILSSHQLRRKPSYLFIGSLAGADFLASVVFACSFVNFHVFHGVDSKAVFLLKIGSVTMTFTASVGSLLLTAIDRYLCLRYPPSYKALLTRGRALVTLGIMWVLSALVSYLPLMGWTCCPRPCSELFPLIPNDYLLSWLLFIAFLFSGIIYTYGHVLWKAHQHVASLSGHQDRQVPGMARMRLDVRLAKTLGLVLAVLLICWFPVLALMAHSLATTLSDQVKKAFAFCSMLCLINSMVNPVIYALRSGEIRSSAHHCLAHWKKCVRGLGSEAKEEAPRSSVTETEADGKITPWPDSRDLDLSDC
Chain of Cannabinoid receptor 1 (P21554 whole entry): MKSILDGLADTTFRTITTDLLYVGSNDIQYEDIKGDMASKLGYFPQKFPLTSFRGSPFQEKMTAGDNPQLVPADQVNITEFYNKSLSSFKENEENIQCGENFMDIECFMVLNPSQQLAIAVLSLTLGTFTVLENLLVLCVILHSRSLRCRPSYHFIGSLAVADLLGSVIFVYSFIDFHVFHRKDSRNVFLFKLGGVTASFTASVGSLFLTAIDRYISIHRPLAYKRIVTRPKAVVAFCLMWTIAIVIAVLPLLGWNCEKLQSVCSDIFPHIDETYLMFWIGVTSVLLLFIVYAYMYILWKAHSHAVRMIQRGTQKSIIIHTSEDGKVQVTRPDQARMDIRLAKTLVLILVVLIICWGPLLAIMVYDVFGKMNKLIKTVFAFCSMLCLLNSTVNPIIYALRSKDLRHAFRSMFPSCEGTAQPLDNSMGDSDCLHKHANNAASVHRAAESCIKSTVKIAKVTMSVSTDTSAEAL

| SMILES | pIC50 [1] | inhibition [2] | pIC50 [3] | pKi [4] | pKi [5] | pIC50 [6] | solubility [7] | pIC50 [8] | inhibition [9] | inhibition [5] | inhibition ([4]; concentration not given here) |
| --- | --- | --- | --- | --- | --- | --- | --- | --- | --- | --- | --- |
| CC(C)=C[C@H]1C[C@]2(C)[C@H](CC[C@@]3(C)[C@H]2CC[C@H]2Cc4c([nH]c5ccccc45)[C@@]23C)O1 | < 5.00 | 0% | 5.00 | 5.32 | 5.36 |  |  |  |  |  |  |
| CC(C)=CCC[C@]1(C)[C@@H](O)CC[C@@]2(C)[C@H]1CC[C@H]1Cc3c([nH]c4ccccc34)[C@@]12C [EMINDOLE SB] | < 5.00 | 12% |  | 5.65 | 5.15 | < 5.00 |  |  |  |  |  |
| CC(C)=CCC[C@]1(C)[C@@H](O[C@@H]2O[C@H](CO)[C@@H](O)[C@H](O)[C@@H]2O)CC[C@@]2(C)[C@H]1CC[C@H]1Cc3c([nH]c4ccccc34)[C@@]12C | < 5.00 | 13% |  | 4.97 | 4.97 | < 5.00 | soluble | 4.24 | Active | 30% |  |
| COC(C)(C)/C=C/C[C@]1(C)[C@@H](O)CC[C@@]2(C)[C@H]1CC[C@H]1Cc3c([nH]c4ccccc34)[C@@]12C | < 5.00 | 31% | 4.87 | < 5.00 | < 5.00 |  |  |  |  | 39% | 33% |
